# m5-HT2A agonist: activates the mouse 5-HT2A serotonin receptor | P35363 | CHO-K1 mHTR2A beta-arrestin complementation, luminescence; percent of 30 µM serotonin response | activation, % at 7.6 µM | hit rate 0.66% among 360,000;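 active means activation above a run cutoff, the mean activation of all tested compounds plus 3 SD, cut at about 14% in these data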
# CHRM1 agonist: activates human CHRM1 receptor | P11229 | hit rate 0.33% among 360,000 | CHO-K1 hM1, Fluo-8 calcium fluorescence, agonist mode; 0% DMSO, 100% acetylcholine EC100 | AID 588814 | activation, % at 3 µM;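 active means activation above the run's mean compound activation plus 3 SD, cut at about 16% in these data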;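 further: peak over basal fluorescence ratio within a 140 s kinetic read after compound addition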
# CHRM1 PAM: human CHRM1 positive allosteric modulation | P11229 | CHO-K1 hM1, Fluo-8 calcium fluorescence, ACh EC20; 0% = ACh EC20, 100% = maximal ACh | activation, % at 3 µM | hit rate 0.088% among 360,000 | AID 588819; in the data active means activation above about 19%, passing the limit was not always enough
# TAAR1 agonist: agonists of human TAAR1; activation, % at 3 µM; hit rate 0.99% among 360,000; CHO RD-HGA16 TAAR1, Fluo-8 calcium fluorescence; vehicle wells 0%, saturating PEA agonist 100%; Q96RJ0;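 active means activation above the mean activation of all test compounds in the run plus 3 SD, cut at about 38% in these data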
# Target sequence (Q96RJ0 whole entry, looked up): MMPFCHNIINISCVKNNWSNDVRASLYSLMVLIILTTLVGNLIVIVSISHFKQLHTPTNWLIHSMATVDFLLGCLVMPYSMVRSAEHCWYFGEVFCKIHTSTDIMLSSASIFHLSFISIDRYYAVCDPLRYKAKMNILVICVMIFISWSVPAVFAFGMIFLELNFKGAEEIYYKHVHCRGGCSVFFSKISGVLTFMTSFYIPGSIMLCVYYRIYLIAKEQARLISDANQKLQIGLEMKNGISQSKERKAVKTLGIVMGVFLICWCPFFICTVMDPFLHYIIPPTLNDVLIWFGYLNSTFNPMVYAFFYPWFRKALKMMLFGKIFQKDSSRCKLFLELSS
#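 test system = CHO RD-HGA16 cells carrying human TAAR1 plus Gα16 | schedule = 17-24 h seeding, 75 min 37 °C dye, 30 min RT | compound dosing = 3 µM single concentration | control set = DMSO and PEA EC100 | replicates = n 1 | signal = Fluo-8 fluorescence, 5 s baseline then 140 s kinetic read | measure = percent activation vs PEA EC100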
# TAAR1 antagonist: human TAAR1 antagonism | Q96RJ0 | CHO RD-HGA16 TAAR1, Fluo-8 calcium fluorescence, antagonist | inhibition, % at 3 µM | hit rate 1.5% among 360,000 | AID 624466;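 active means inhibition above a per-plate cutoff, the mean inhibition of test compounds on that plate plus 3 SD, cut at about 49% in these data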
#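 System: CHO RD-HGA16 cells bearing hTAAR1. Reagent: EC80 β-phenethylamine stimulus. Schedule: seeding 17-24 h prior, 75-min 37 °C, 30-min RT dye loading. Signal: Fluo-8 intracellular calcium dye fluorescence, real-time kinetic reads. Read-out: % inhibition from peak post-agonist over basal fluorescence ratio. Benchmarks: vehicle wells and EC80 agonist wells. Replicates: n of 1.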
# M1 antag: antagonists of human M1 muscarinic receptor | P11229 | CHO-K1 hM1, Fluo-8 calcium fluorescence, ACh EC80 antagonist | hit rate 1.3% among 360,000 | inhibition, % at 3 µM;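 active means percent inhibition above its own plate's cutoff, namely the mean of that plate's compound wells plus 3 SD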;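 further: peak over basal fluorescence ratio during 140 s after agonist addition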
# TAAR1 ag conf: human TAAR1 agonism, confirmed; shares compounds with TAAR1 agonist; AID 651783; activation, % at 3 µM; hit rate 82% among 2,400; CHO RD-HGA16 TAAR1, Fluo-8 calcium fluorescence; scaled: DMSO 0%, maximal phenethylamine 100%;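 active means activation above a cutoff set at the run's mean compound activation plus 3 SD, cut at about 39% in these data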
# Ga16 nonsel ag: nonselective agonist in parental cells, TAAR1 agonist counter-screen. shares compounds with TAAR1 agonist. activation, % at 3 µM. hit rate 50% among 2,400. CHO-Ga16 parental, Fluo-8 calcium fluorescence; normalized to maximal ATP response, DMSO zero. AID 651787;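 active means activation above the run cutoff, the mean activation over all tested wells plus 3 SD, cut at about 12% in these data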
# TAAR1 desensitize: human TAAR1 agonist that also desensitizes the receptor; shares compounds with TAAR1 agonist; CHO RD-HGA16 hTAAR1, Fluo-8 calcium, beta-PEA response inhibition; inhibition, % at 3 µM; hit rate 46% among 2,400; AID 651951;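 active means inhibition above the run cutoff, the mean inhibition of all test compounds plus 3 SD, cut at about 49% in these data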;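 further: beta-PEA stimulus applied at its EC80; loss of beta-PEA calcium signal after compound pretreatment read as receptor desensitization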
# Ga16 nonsel ant: counter-screen for TAAR1 agonists: nonselective Ga16 antagonists | shares compounds with TAAR1 agonist | CHO-Ga16 ATP-induced calcium, Fluo-8 fluorescence | inhibition, % at 3 µM | hit rate 39% among 2,400;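 active means inhibition above the plate's mean compound inhibition plus 3 SD, computed per plate, cut at about 22% in these data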
# Hits are given with their value; . = inactive; / = no result given. Hits are enriched below; roughly 3.9% of the tested compounds scored in any of these assays.
SMILES,m5-HT2A agonist,CHRM1 agonist,CHRM1 PAM,TAAR1 agonist,TAAR1 antagonist,M1 antag,TAAR1 ag conf,Ga16 nonsel ag,TAAR1 desensitize,Ga16 nonsel ant
O=C(NCC(c1ccco1)N1CCc2ccccc2C1)C(=O)Nc1ccccc1F (configuration not stated),.,.,.,46,.,.,48,.,.,.
CCCCCN=C(C)c1c(O)c2ccccc2oc1=O,.,.,.,58,.,.,58,.,.,.
C[C@@]12C(=O)Nc3ccc(Br)cc3C(=O)N1[C@H]1c3cc(Cl)ccc3OC[C@@H]1[C@@H]2c1ccccc1,.,.,.,/,/,.,/,/,/,/
CCOc1ccc(S(=O)(=O)Nc2cccc(C(=O)NCC(c3ccccc3)N(C)C)c2)cc1 (configuration not stated),.,.,.,58,.,.,.,23,.,26
Cc1ccccc1NC(=O)CC1S/C(=N/c2nccs2)N(C)C1=O (configuration not stated),.,.,.,.,.,.,/,/,/,/
COC(=O)C1=C(C)N(Cc2ccc(C(F)(F)F)cc2)C(=NCc2ccccc2C(F)(F)F)NC1c1cccc(Cl)c1 (configuration not stated),/,/,/,.,.,/,/,/,/,/
Cc1cnn(C(=S)NCCc2ccccc2)c1,.,.,.,47.7,.,.,.,.,.,.
CCCCC(=O)Nc1ccc(C(=O)Nc2ccc(OC)cc2[N+](=O)[O-])cc1,.,.,.,99,76,.,.,.,.,.
Cc1ccc(S(=O)(=O)N2CCCCC2)cc1NC(=O)c1ccc(Cl)nc1,.,.,.,.,.,.,/,/,/,/
CCC(C)(C)NC(=O)CN(C(=O)CNS(=O)(=O)c1ccc(C)cc1)c1ccc2c(c1)OCCO2,.,.,.,52.1,.,.,82.4,26.4,.,.
COc1ccc(S(=O)(=O)n2nc(OC(=O)c3ccccc3Br)cc2N)cc1,.,.,.,97.1,.,.,83.9,44.0,.,.
C=CCN1[C@@H](C)[C@H](c2ccccc2)Oc2cccc(NCCc3ccccc3)c2S1(=O)=O,/,/,/,97.3,.,/,72.1,.,.,.
Cc1cc(C)cc(N(CC(=O)NC2CCCCC2)C(=O)CCCC(=O)Nc2ccccn2)c1,.,.,.,.,.,.,/,/,/,/
O=C(NCCNC(=O)c1ccc(-c2ccc(Cl)c(Cl)c2)o1)c1cnccn1,.,.,.,63,82,.,57,40,72,51
CC(=O)Nc1ccc(NC(=O)Nc2ccccc2)cc1,.,.,.,/,/,.,/,.,/,.
COc1cc(OC)c2c(-c3ccccc3)cc(=O)oc2c1C(CCN1CCCC(C)C1)c1ccc2c(c1)OCO2 (configuration not stated),.,.,.,.,.,.,/,/,/,/
O=c1c2nnn(-c3ccc(Br)cc3)c2ncn1Cc1ccccn1,.,.,.,.,.,.,/,/,/,/
COc1ccccc1CC(=O)NCCc1ccccc1,.,.,.,69,.,.,85,.,77,.
O=C(Nc1ccc(OCc2ccccc2)cc1)Nc1nnc([C@H]2C[C@H](O)[C@@H](CO)O2)s1,.,.,.,.,.,.,/,/,/,/
CC1=NOC(=O)/C1=C\c1ccc(-c2ccccc2Br)o1,.,.,.,46,75,.,.,29,56,65

# Screening data from PubChem.
